Results as given in ChEMBL document CHEMBL4673192, “Structure-activity relationship studies on 2,5,6-trisubstituted benzimidazoles targeting Mtb-FtsZ as antitubercular agents” (RSC Med Chem, 2021).
Converted amounts (≈) assume the structure as drawn.

Tests used:
[1] = tested on: Mycobacterium tuberculosis; assay: Antitubercular activity against mid logarithmic stage Mycobacterium tuberculosis H37Rv incubated for 6 days by alamar blue assay; type: functional; conditions: 144 h, time 6 day
Outline: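 Protocol B: the mid-log H37Rv culture (OD580 0.4) was diluted 1:100 and mixed with an equal volume of serially diluted compound (DMSO). After 6 days at 37 °C, Alamar blue plus 20% Tween 80 was added. Plates were read 24 h later at 570 nm against a 600 nm reference. Untreated inoculum wells gave the survival-inhibition curve, and rifampicin served as positive control.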

[2] = tested on: Mycobacterium tuberculosis; assay: Antitubercular activity against Mycobacterium tuberculosis H37Rv incubated for 6 days by alamar blue assay; type: functional; conditions: 144 h, time 6 day
Outline: (§1)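 MABA (protocol A): Mtb H37Rv grown in 7H9 with 10% OADC and 0.05% Tween-80 and used at mid-log phase. Compounds from DMSO stocks were serially diluted 2-fold, and the inoculum was set to OD600 0.005. Plates were incubated 6 days at 37 °C, then Alamar Blue was added for a further 24 h. MIC is the lowest concentration (μg mL−1) preventing the colour change.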

[3] = tested on: Mycobacterium tuberculosis; assay: Antitubercular activity against Mycobacterium tuberculosis H37Rv infected in immune compromised GKO mouse assessed as lung log CFU reduction; type: functional
[4] = tested on: Mycobacterium tuberculosis; assay: Antitubercular activity against Mycobacterium tuberculosis H37Rv by microplate alamar blue assay; type: functional; outline: as §1
[5] = tested on: Mycobacterium tuberculosis; assay: Antitubercular activity against Mycobacterium tuberculosis H37Rv infected in immune compromised GKO mouse assessed as spleen log CFU reduction; type: functional
[6] = Cytotoxicity against human HepG2 cells assessed as reduction in cell viability at 20 uM incubated for 72 hrs by MTT assay relative to control; type: cell-based; conditions: read-out: INH
Outline: (§2)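 MTT assay: cells were seeded at 2500/well and attached overnight to 70–90% confluency (HepG2 in RPMI-1640, WI-38 in DMEM, each with 10% FBS). Compound was given at 20 μM final with 0.5% DMSO for 72 h. MTT was applied for 4 h in the dark and the formazan dissolved in DMSO, with OD read at 570 nm. % inhibition is relative to the DMSO control, mean of triplicate.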

[7] = Cytotoxicity against human WI-38 cells assessed as reduction in cell viability at 20 uM incubated for 72 hrs by MTT assay relative to control; type: cell-based; conditions: read-out: INH; outline: as §2
WI-38 = assay: Cytotoxicity against human WI-38 cells assessed as reduction in cell viability incubated for 72 hrs by MTT assay; type: cell-based; conditions: WI-38, 72 h
[8] = Therapeutic index, ratio of IC50 for human WI-38 cells to MIC for Mycobacterium tuberculosis H37Rv; type: toxicity; conditions: read-out: TI

Row | Structure (SMILES) | MIC99 [2] [µg/mL] | also measured
1 | CCCCOC(=O)Nc1cc2nc(C3CCCCC3)[nH]c2cc1N(C)C | 0.06 (≈ 0.167 µM) | MIC99 [1]: 0.008 µg/mL (≈ 0.0223 µM)
2 | CN(C)c1cc2[nH]c(C3CCCCC3)nc2cc1NC(=O)c1ccc(C(F)(F)F)cc1F | – | Activity [3]: 5.7 log10CFU; MIC [4]: 0.16 µg/mL (≈ 0.357 µM); Activity [5]: 3.9 log10CFU
3 | CN(C)c1cc2[nH]c(C3CCCCC3)nc2cc1NC(=O)c1ccc(OC(F)(F)F)cc1F | 0.16 (≈ 0.344 µM) | cytotoxicity at 72 h, 20 µM [6]: 57%; Activity [3]: 5.7 log10CFU; MIC99 [1]: 0.019 µg/mL (≈ 0.0409 µM); MIC [4]: 0.16 µg/mL (≈ 0.344 µM); Activity [5]: 3.9 log10CFU; cytotoxicity at 72 h, 20 µM [7]: 78%
4 | CCCCOC(=O)Nc1cc2nc(CN3CCOCC3)[nH]c2cc1N(C)C | 2.4 (≈ 6.39 µM) | MIC99 [1]: 1.6 µg/mL (≈ 4.26 µM)
5 | Cc1ccc(C(=O)Nc2cc3nc(C4CCCC4)[nH]c3cc2N(C)C)cc1 | 0.625 (≈ 1.72 µM) | –
6 | COc1ccc(CC(=O)Nc2cc3nc(CN(C)c4ccccc4)[nH]c3cc2N(C)C)cc1 | > 10 | –
7 | CCCCOC(=O)Nc1cc2nc(CN(C)c3ccccc3)[nH]c2cc1N(C)C | 0.16 (≈ 0.405 µM) | –
8 | COc1ccc(C(=O)Nc2cc3nc(Cc4ccccc4)[nH]c3cc2N(C)C)cc1 | 1.25 (≈ 3.12 µM) | –
9 | Cc1ccc(C(=O)Nc2cc3nc(Cc4ccccc4)[nH]c3cc2N(C)C)cc1 | 1.56 (≈ 4.06 µM) | –
10 | CN(C)c1cc2[nH]c(C3CCCC3)nc2cc1NC(=O)c1ccccc1 | 1.56 (≈ 4.48 µM) | –
11 | CCCCOC(=O)Nc1cc2nc(SCC3CCCCC3)[nH]c2cc1N(C)C | 0.015 (≈ 0.0371 µM) | cytotoxicity at 72 h, 20 µM [6]: 0%; IC50 (WI-38): 20 µM; MIC99 [1]: 0.0039 µg/mL (≈ 0.00964 µM); selectivity ratio [8]: > 100; cytotoxicity at 72 h, 20 µM [7]: 52%
12 | CN(C)c1cc2[nH]c(Cc3ccccc3)nc2cc1NC(=O)c1ccc(F)cc1 | 0.63 (≈ 1.62 µM) | –
13 | CCC(CC)c1nc2cc(NC(=O)c3ccc(OC)c(OC)c3)c(N(C)C)cc2[nH]1 | 12.5 (≈ 30.4 µM) | –
14 | CCCCOC(=O)Nc1cc2nc(C3CCOCC3)[nH]c2cc1N(C)C | > 2.5 | –
15 | CN(C)c1cc2[nH]c(C3CCOCC3)nc2cc1NC(=O)c1ccc(OC(F)(F)F)cc1F | 10 (≈ 21.4 µM) | –
16 | CCC(CC)c1nc2cc(NC(=O)c3ccc(OC(F)(F)F)cc3)c(N(C)C)cc2[nH]1 | 0.31 (≈ 0.714 µM) | –
17 | CCC(CC)c1nc2cc(NC(=O)c3ccccc3)c(N(C)C)cc2[nH]1 | 1.56 (≈ 4.45 µM) | –
18 | CN(C)c1cc2[nH]c(Cc3ccccc3)nc2cc1NC(=O)C(C)(C)C | > 10 | –
19 | CN(C)c1cc2[nH]c(C3CCCC3)nc2cc1NC(=O)c1ccc(F)cc1F | 0.625 (≈ 1.63 µM) | –

Row | Structure (SMILES) | MIC99 [2] [µg/mL] | also measured
20 | CCC(CC)C(=O)Nc1cc2nc(C3CCCC3)[nH]c2cc1N(C)C | > 50 | –
21 | CCCCOC(=O)Nc1cc2nc(C(CC)CC)[nH]c2cc1N(C)C | 0.078 (≈ 0.225 µM) | cytotoxicity at 72 h, 20 µM [6]: 32%; cytotoxicity at 72 h, 20 µM [7]: 77%
22 | CCCc1ccc(C(=O)Nc2cc3nc(CN(C)c4ccccc4)[nH]c3cc2N(C)C)cc1 | 5 (≈ 11.3 µM) | –
23 | CCC(CC)c1nc2cc(NC(=O)c3ccc(C)cc3)c(N(C)C)cc2[nH]1 | 0.5 (≈ 1.37 µM) | –
24 | CCCCOC(=O)Nc1cc2nc(SCC)[nH]c2cc1N(C)C | 1.2 (≈ 3.57 µM) | MIC99 [1]: 0.16 µg/mL (≈ 0.476 µM)
25 | CN(C)c1cc2[nH]c(C3CCCC3)nc2cc1NC(=O)C1CCC1 | > 10 | –
26 | CCC(CC)c1nc2cc(NC(=O)c3ccccc3OC)c(N(C)C)cc2[nH]1 | 1.56 (≈ 4.1 µM) | –
27 | CN(C)c1cc2[nH]c(C3CCCC3)nc2cc1NC(=O)C(C)(C)C | 50 (≈ 152 µM) | –
28 | CCCCOC(=O)Nc1cc2nc(SC3CCCCC3)[nH]c2cc1N(C)C | – | cytotoxicity at 72 h, 20 µM [6]: 50%; MIC99 [1]: < 0.0081 µg/mL; cytotoxicity at 72 h, 20 µM [7]: 87%
29 | CCC(CC)C(=O)Nc1cc2nc(Cc3ccccc3)[nH]c2cc1N(C)C | > 10 | –
30 | CCCCOC(=O)Nc1cc2nc(SCc3ccccc3)[nH]c2cc1N(C)C | 0.31 (≈ 0.778 µM) | –
31 | CCCCOC(=O)Nc1cc2nc(SC)[nH]c2cc1N(C)C | 9.6 (≈ 29.8 µM) | MIC99 [1]: 1.28 µg/mL (≈ 3.97 µM)
32 | CN(C)c1cc2[nH]c(Cc3ccccc3)nc2cc1NC(=O)c1ccccc1 | 1.25 (≈ 3.37 µM) | –
33 | CN(C)c1cc2[nH]c(CN(C)c3ccccc3)nc2cc1NC(=O)c1ccc(C(C)(C)C)cc1 | 2.5 (≈ 5.49 µM) | –
34 | CC(C)c1nc2cc(NC(=O)c3ccc(C(C)(C)C)cc3)c(N(C)C)cc2[nH]1 | 0.78 (≈ 2.06 µM) | –
35 | CN(C)c1cc2[nH]c(Cc3ccccc3)nc2cc1NC(=O)c1ccc(F)cc1F | 0.63 (≈ 1.55 µM) | –
36 | CCCCOC(=O)Nc1cc2nc(CN3CCCC3)[nH]c2cc1N(C)C | 2.4 (≈ 6.68 µM) | MIC99 [1]: 1.6 µg/mL (≈ 4.45 µM)
37 | CCCCOC(=O)Nc1cc2nc(C(C)C)[nH]c2cc1N(C)C | 1.25 (≈ 3.93 µM) | –
38 | CCC(CC)c1nc2cc(NC(=O)c3ccc(F)cc3)c(N(C)C)cc2[nH]1 | 0.78 (≈ 2.12 µM) | –

Row | Structure (SMILES) | MIC99 [2] [µg/mL] | also measured
39 | CN(C)c1cc2[nH]c(CN(C)c3ccccc3)nc2cc1NC(=O)c1ccc(OC(F)(F)F)cc1F | 0.29 (≈ 0.578 µM) | cytotoxicity at 72 h, 20 µM [6]: 30%; MIC99 [1]: 0.19 µg/mL (≈ 0.379 µM); cytotoxicity at 72 h, 20 µM [7]: 59%
40 | CN(C)c1cc2[nH]c(C3CCOCC3)nc2cc1NC(=O)c1ccc(OC(F)(F)F)cc1 | > 10 | –
41 | CN(C)c1cc2[nH]c(CN(C)c3ccccc3)nc2cc1NC(=O)c1ccc(F)cc1F | 1.25 (≈ 2.87 µM) | –
42 | CCCCOC(=O)Nc1cc2nc(Cc3ccccc3)[nH]c2cc1N(C)C | < 0.078 | cytotoxicity at 72 h, 20 µM [6]: 80%; cytotoxicity at 72 h, 20 µM [7]: 93%
43 | CCCCOC(=O)Nc1cc2nc(CN(CCC)CCC)[nH]c2cc1N(C)C | 0.16 (≈ 0.411 µM) | cytotoxicity at 72 h, 20 µM [6]: 0%; cytotoxicity at 72 h, 20 µM [7]: 4%
44 | CN(C)c1cc2[nH]c(C3CCCC3)nc2cc1NC(=O)c1ccc(F)cc1 | 0.78 (≈ 2.13 µM) | –
45 | CCCCOC(=O)Nc1cc2nc(-c3cccs3)[nH]c2cc1N(C)C | > 10 | –
46 | CCCCOC(=O)Nc1cc2nc(C3CCCC3)[nH]c2cc1N(C)C | 0.31 (≈ 0.9 µM) | cytotoxicity at 72 h, 20 µM [6]: 42%; cytotoxicity at 72 h, 20 µM [7]: 86%
47 | CCC(CC)c1nc2cc(NC(=O)c3ccc(F)cc3F)c(N(C)C)cc2[nH]1 | 0.71 (≈ 1.84 µM) | –
48 | CN(C)c1cc2[nH]c(C3CCCC3)nc2cc1NC(=O)c1ccc(OC(F)(F)F)cc1 | 1.56 (≈ 3.61 µM) | –
49 | CN(C)c1cc2[nH]c(C3CCCC3)nc2cc1NC(=O)c1ccc(C(C)(C)C)cc1 | 0.78 (≈ 1.93 µM) | –
50 | COc1ccccc1C(=O)Nc1cc2nc(C3CCCC3)[nH]c2cc1N(C)C | 12.5 (≈ 33 µM) | –
51 | CN(C)c1cc2[nH]c(Cc3ccccc3)nc2cc1NC(=O)c1ccc(C(C)(C)C)cc1 | 0.33 (≈ 0.774 µM) | –
52 | CCCCOC(=O)Nc1cc2nc(SC(C)C)[nH]c2cc1N(C)C | 0.31 (≈ 0.884 µM) | –
53 | Cc1ccc(C(=O)Nc2cc3nc(CN(C)c4ccccc4)[nH]c3cc2N(C)C)cc1 | 1.25 (≈ 3.02 µM) | –
54 | CCCCOC(=O)Nc1cc2nc(Sc3ccccc3)[nH]c2cc1N(C)C | 0.31 (≈ 0.806 µM) | –
55 | COc1ccc(C(=O)Nc2cc3nc(C4CCCC4)[nH]c3cc2N(C)C)cc1 | 1.25 (≈ 3.3 µM) | –
56 | CCCCOC(=O)Nc1cc2nc(CN3CCCCC3)[nH]c2cc1N(C)C | 0.14 (≈ 0.375 µM) | cytotoxicity at 72 h, 20 µM [6]: 0%; MIC99 [1]: 0.09 µg/mL (≈ 0.241 µM); cytotoxicity at 72 h, 20 µM [7]: 60%
57 | CN(C)c1cc2[nH]c(Cc3ccccc3)nc2cc1NC(=O)c1ccc(OC(F)(F)F)cc1 | 1.25 (≈ 2.75 µM) | –
